Measurements of several laboratories.
pIC50: −log10 of the molar value.
Cell line: THP-1

CC(C)[C@H](N)C(=O)N1CCC[C@H]1B(O)O
pIC50 (cell growth or viability; ATP luminescence; 48 h): 6.69

COc1cccc2c1C(=O)c1c(O)c3c(c(O)c1C2=O)C[C@@](O)(C(=O)CO)C[C@@H]3O[C@H]1C[C@H](N)[C@H](O)[C@H](C)O1
pIC50 (cell growth or viability; MTT; 72 h): 5.49

Nc1nc(Nc2ccc3c(c2)CC[C@@H](N2CCCC2)CC3)nn1-c1cc2c(nn1)-c1ccccc1CCC2
pIC50 (cell growth or viability; trypan blue; 72 h): 5.59

NCCc1c[nH]cn1
pIC50 (TNF-α release; inhibitor; 17 h; LPS-stimulated): 5.72

O=C(Nc1nnc(-c2cc3ccccc3[nH]2)s1)c1cc2c([nH]c3ccccc32)c(-c2ccccc2)n1
pIC50 (cell growth or viability; MTT; 72 h): 5.45

CCC(NC(C)C)C(O)c1ccc(O)c(O)c1 (centres unmarked)
pIC50 (TNF-α release; inhibitor; 17 h; LPS-stimulated): 5.68

COc1ccc(-c2nc(C(=O)Nc3nnc(-c4cc5ccccc5[nH]4)s3)cc3c2[nH]c2ccccc23)cc1
pIC50 (cell growth or viability; MTT; 72 h): 5.50

CC(C)(C)c1ccc(S(=O)(=O)/C=C/C#N)cc1
pIC50 (TNF-α release; inhibitor; 17 h; LPS-stimulated): 6.13

COc1cc2nccc(Oc3ccc(NC(=O)C4(C(=O)Nc5ccc(F)cc5)CC4)cc3)c2cc1OC
pIC50 (cell growth or viability; trypan blue; 72 h): 5.53

COc1cc(-c2nc(C(=O)Nc3nnc(-c4cc5ccccc5n4C)s3)cc3c2[nH]c2ccccc23)cc(OC)c1OC
pIC50 (cell growth or viability; MTT; 72 h): 5.06

Cl.NCc1ccc(-c2nc(-c3ccc(Oc4ccc(C(F)(F)F)cc4)cc3)no2)cc1
IC50 (cell growth or viability; LDH; 24 h): 4.4 mg/L

COc1cc(/C=C/C(=O)CC(=O)/C=C/c2ccc(O)c(OC)c2)ccc1O
IC50 (cell growth or viability; MTT; 48 h): 24 mg/L

O=[N+]([O-])c1c[nH]nc1-c1nc(-c2ccc3oc4ccccc4c3c2)no1
IC50 (cell growth or viability; LDH; 24 h): 9.8 mg/L

CNCC(O)c1ccc(O)c(O)c1 (racemic)
pIC50 (TNF-α release; inhibitor; 17 h; LPS-stimulated): 6.82

C#CCSc1nc(Sc2nnnn2-c2ccccc2)c2nnn(Cc3ccc(OC)cc3)c2n1
pIC50 (cell growth or viability; MTS; 6 days): 5.60

CCn1c(-c2nnc(NC(=O)c3cc4c([nH]c5ccccc54)c(-c4ccc(OC)cc4)n3)s2)cc2ccccc21
pIC50 (cell growth or viability; MTT; 72 h): 4.31

CC(CCc1ccc(O)cc1)NCCc1ccc(O)c(O)c1 (centres unmarked)
pIC50 (TNF-α release; inhibitor; 17 h; LPS-stimulated): 6.29

O=C(Nc1nnc(-c2cc3ccccc3[nH]2)s1)c1cc2c([nH]c3ccccc32)c(-c2ccc(Cl)cc2)n1
pIC50 (cell growth or viability; MTT; 72 h): 5.36

C=C1C(=O)O[C@H]2[C@H]1CC/C(C)=C/CC[C@@]1(C)O[C@@H]21
pIC50 (TNF-α release; inhibitor; 17 h; LPS-stimulated): 5.89

CC[C@@H](C)[C@H](N)C(=O)N1Cc2ccccc2C1
pIC50 (cell growth or viability; ATP luminescence; 48 h): 5.60
